The values that follow come from ChEMBL document CHEMBL2311500, “Identification and characterization of small molecules as potent and specific EPAC2 antagonists” (J Med Chem, 2013).

Calls of active or inactive are those of the source. The calls are words filed in the database; no cut-off is given here.

The target in assay [1] is T1, Rap guanine nucleotide exchange factor 4 (Homo sapiens, UniProt Q8WZA2). The experiment in a line: Antagonist activity at recombinant EPAC2 (unknown origin) assessed 8-NBD-cAMP substrate fluorescence intensity by substrate competing assay.
Target sequence in this assay (Q8WZA2 whole entry): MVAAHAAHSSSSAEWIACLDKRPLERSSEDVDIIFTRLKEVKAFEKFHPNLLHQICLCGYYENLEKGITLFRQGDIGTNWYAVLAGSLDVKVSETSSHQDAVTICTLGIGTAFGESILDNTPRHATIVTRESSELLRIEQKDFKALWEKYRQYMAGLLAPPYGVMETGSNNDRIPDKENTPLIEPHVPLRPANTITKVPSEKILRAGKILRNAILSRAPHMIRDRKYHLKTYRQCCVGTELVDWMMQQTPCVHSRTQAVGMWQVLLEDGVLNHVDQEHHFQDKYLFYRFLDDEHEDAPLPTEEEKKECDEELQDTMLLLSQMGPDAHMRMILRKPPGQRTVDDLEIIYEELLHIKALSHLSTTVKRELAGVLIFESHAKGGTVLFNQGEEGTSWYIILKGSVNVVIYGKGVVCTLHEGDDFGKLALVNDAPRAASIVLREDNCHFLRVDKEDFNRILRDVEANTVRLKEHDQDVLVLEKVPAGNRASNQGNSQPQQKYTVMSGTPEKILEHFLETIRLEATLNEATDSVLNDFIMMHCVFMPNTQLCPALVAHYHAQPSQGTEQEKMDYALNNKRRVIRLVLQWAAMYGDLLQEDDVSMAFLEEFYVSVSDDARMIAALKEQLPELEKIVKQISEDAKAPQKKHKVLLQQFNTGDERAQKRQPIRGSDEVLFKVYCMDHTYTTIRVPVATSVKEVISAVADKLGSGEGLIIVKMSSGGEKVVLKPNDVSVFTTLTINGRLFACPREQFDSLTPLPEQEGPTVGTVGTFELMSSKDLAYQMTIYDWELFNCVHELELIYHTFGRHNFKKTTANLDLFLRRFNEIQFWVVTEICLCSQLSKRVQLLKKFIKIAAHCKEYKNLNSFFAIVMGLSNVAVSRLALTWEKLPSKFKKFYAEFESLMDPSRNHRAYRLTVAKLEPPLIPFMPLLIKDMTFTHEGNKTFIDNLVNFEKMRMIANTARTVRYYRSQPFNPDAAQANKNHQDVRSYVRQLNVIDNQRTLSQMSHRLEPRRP
Assay [2] is filed under the species Homo sapiens. Put plainly: Inhibition of PKA1 (unknown origin) assessed as inhibition of cAMP-induced activation at 25 uM by spectrophotometric analysis. Put shortly: (§1)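 Coupled pyruvate kinase/lactate dehydrogenase assay following NADH oxidation at 340 nm, at room temperature. The reaction was started with Kemptide (0.26 mM final). H89 (25 µM) served as the inhibition control.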

For assay [3], the species on record is Homo sapiens. The experiment in a line: Inhibition of PKA2 (unknown origin) assessed as inhibition of cAMP-induced activation at 25 uM by spectrophotometric analysis. In a few lines: as §1
In assay [4] the target is T1, Rap guanine nucleotide exchange factor 4. The experiment in a line: Inhibition of recombinant EPAC2 (unknown origin) assessed as inhibition of cAMP-mediated guanine nucleotide exchange factor activity at 25 uM by spectrofluorometric analysis. Put shortly:
(§2)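 Purified recombinant full-length EPAC1 or EPAC2 with 0.2 µM Mant-GDP-loaded Rap1B(1-167) in 50 mM Tris pH 7.5, 50 mM NaCl, 5 mM MgCl2, 1 mM DTT and 20 µM unlabeled GDP. […] Fluorescence decay (ex 366/em 450 nm) was recorded every 60 s over 6000 s.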
Target sequence in this assay (Q8WZA2 whole entry, looked up): as the sequence (Q8WZA2 whole entry) above

In assay [5] the target is T2, Rap guanine nucleotide exchange factor 3 (Homo sapiens) (UniProt O95398).
T2 sequence (whole entry): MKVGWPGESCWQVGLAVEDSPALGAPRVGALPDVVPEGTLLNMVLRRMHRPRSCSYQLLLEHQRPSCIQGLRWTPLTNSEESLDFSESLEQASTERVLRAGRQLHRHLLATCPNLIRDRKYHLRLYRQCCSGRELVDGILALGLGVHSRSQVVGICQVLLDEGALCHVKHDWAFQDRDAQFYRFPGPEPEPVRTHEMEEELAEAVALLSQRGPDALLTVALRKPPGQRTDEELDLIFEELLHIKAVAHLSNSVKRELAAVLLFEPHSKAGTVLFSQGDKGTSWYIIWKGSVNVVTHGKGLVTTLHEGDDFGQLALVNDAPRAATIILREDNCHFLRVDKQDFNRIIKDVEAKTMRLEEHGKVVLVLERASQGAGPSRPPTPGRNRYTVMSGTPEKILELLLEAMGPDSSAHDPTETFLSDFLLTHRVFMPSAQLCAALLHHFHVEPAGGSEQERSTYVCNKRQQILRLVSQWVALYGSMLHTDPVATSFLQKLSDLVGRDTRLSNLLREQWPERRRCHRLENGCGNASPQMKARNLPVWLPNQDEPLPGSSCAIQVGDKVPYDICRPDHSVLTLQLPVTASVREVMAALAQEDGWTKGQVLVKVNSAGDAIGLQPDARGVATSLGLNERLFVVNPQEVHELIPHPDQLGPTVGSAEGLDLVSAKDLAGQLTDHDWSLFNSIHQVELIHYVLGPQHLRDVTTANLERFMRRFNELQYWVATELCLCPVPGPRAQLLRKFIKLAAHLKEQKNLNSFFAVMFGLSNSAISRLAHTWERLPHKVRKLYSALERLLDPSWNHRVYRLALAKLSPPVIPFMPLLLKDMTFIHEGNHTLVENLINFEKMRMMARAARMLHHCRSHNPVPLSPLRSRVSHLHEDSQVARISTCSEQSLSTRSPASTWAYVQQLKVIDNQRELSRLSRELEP
Put plainly: Inhibition of recombinant EPAC1 (unknown origin) assessed as inhibition of cAMP-mediated RAP1-GDP exchange activity at 25 uM by spectrofluorometric analysis. Put shortly: as §2

The test system of another assay is HEK293. Put plainly: Inhibition of N-terminal CFP/C-terminal YFP tagged PKA (unknown origin) expressed in HEK293 cells assessed as inhibition of 8-Br-cAMP-AM-induced activation at 10 uM by FRET assay. Format: cell-based. As to conditions: Homo sapiens.
The target of assay [6] is T1, Rap guanine nucleotide exchange factor 4. As to conditions: HEK293, 10 uM.
Target sequence in this assay (Q8WZA2 whole entry, looked up): as the sequence (Q8WZA2 whole entry) above
The target of assay [7] is T2, Rap guanine nucleotide exchange factor 3 (Homo sapiens). The experiment in a line: Inhibition FL-tagged full length human EPAC1 expressed in HEK293 cells assessed as inhibition of 007-AM-induced activation at 10 uM by FRET assay. Format: cell-based.

Regarding `CCc1cccn1S(=O)(=O)c1ccc(C(F)(F)F)cc1`, the IC50 in assay [1] is > 300 µM.
The same measure, in the same setting: the value for `Cc1cc(C)c(S(=O)(=O)c2ccc(OC3CCN(C(=O)OC(C)(C)C)CC3)cc2)c(C)c1` was > 300 µM; that for `Cc1cc(C)c(S(=O)(=O)n2ccc3ncccc32)c(C)c1` was 3.8 µM.
Regarding `Cc1cc(C)c(Nc2cc(Cl)cc(Cl)c2)c(C)c1`, the IC50 in assay [1] stood at 0.9 µM.
On the same count and under the same terms, the value for `Cc1cc(C)c(S(=O)(=O)n2ccc3cccnc32)c(C)c1` was 2.4 µM; that for `COC(=O)c1ccc2c(ccn2S(=O)(=O)c2c(C)cc(C)cc2C)c1` was > 300 µM.
Same read-out and setting: the value for `Cc1cc(C)c(S(=O)(=O)c2ccc(-c3ccc(F)nc3)cc2)c(C)c1` was > 300 µM; that for `CCCCCc1ccc(S(=O)(=O)c2c(C)cc(C)cc2C)cc1` was > 300 µM.
Regarding `Cc1cc(C)c(Nc2cc(Cl)ccc2Cl)c(C)c1`, the IC50 in assay [1] is 0.4 µM. The inhibition entry (in the assay filed under Homo sapiens [2]; in the assay filed under Homo sapiens [3]; in assay [5]) was “inactive” in each case. The inhibition result in assay [4] is “Active”.
In the case of `Cc1cc(C)c(S(=O)(=O)n2cc(C)cc2C)c(C)c1`, the inhibition result (in the assay on HEK293; in the assay listed under Homo sapiens [2]; in the assay filed under Homo sapiens [3]; in assay [5]; in assay [7]) was “inactive” in each case. Further, the inhibition entry in assay [6] and in assay [4] was “Active” throughout.
For the molecule `O=S(=O)(NCCNC/C=C/c1ccc(Br)cc1)c1cccc2cnccc12`, the inhibition entry in the assay listed under Homo sapiens [2] and in the assay filed under Homo sapiens [3] was “Active” each time.
As for `Cc1cc(C)c(S(=O)(=O)n2ccc3cnccc32)c(C)c1`, the IC50 in assay [1] turned out to be 8.9 µM.
Same read-out and setting: the value for `Cc1cc(C)c(S(=O)(=O)n2ccc3cc(C(=O)O)ccc32)c(C)c1` was 10.8 µM; that for `CCc1cccn1S(=O)(=O)c1cc(C)cc(C)c1` was 4.7 µM.
The same measure, in the same setting: the value for `Cc1ccc(Nc2c(C)cc(C)cc2C)cc1` was 3.8 µM.
Still for that read-out and setting: the value for `Cc1cc(C)c(S(=O)(=O)c2cc(C)c(C)cc2C)c(C)c1` was 0.7 µM.
With `Cc1cc(C)c(Nc2nc(C)c(C)s2)c(C)c1`, the IC50 in assay [1] is > 300 µM.
The same measure, in the same setting: the value for `CCc1cccn1S(=O)(=O)c1ccc(C)cc1C` was 1.3 µM; that for `Cc1cc(C)c(S(=O)(=O)c2ccc(O)cc2)c(C)c1` was 13.5 µM; that for `Cc1cc(C)c(S(=O)(=O)c2ccc(C3CCCCC3)cc2)c(C)c1` was > 300 µM.
With `Cc1ccc(S(=O)(=O)c2c(C)cc(C)cc2C)cc1`, the inhibition entry (in the assay listed under Homo sapiens [2]; in the assay listed under Homo sapiens [3]; in assay [5]) was “inactive” each time. For the same molecule, in assay [4], the inhibition entry is “Active”.
As to `Cc1cc(C)c(S(=O)(=O)c2ccc(OCCN)cc2)c(C)c1`, the IC50 in assay [1] was > 300 µM.
Same read-out and setting: the figure for `CCc1cccn1S(=O)(=O)c1ccc(C)cc1` is 4 µM.
Take `Cc1cc(C)c(S(=O)(=O)n2ccc3ccccc32)c(C)c1`: the concentration for half-maximal inhibition (IC50) in assay [1] turned out to be 1.2 µM.
Still for that read-out and setting: the value for `Cc1cc(C)c(S(=O)(=O)c2ccc(OC3CCNCC3)cc2)c(C)c1` was > 300 µM.
Turning to `Nc1ccc(Nc2ccc(N)cc2S(=O)(=O)O)cc1`, the IC50 in assay [1] worked out at 18 µM.
Turning to `Cc1cc(C)c(S(=O)(=O)c2ccc(OC3CCCCC3)cc2)c(C)c1`, the concentration for half-maximal inhibition (IC50) in assay [1] is > 300 µM.
`CCc1cccn1S(=O)(=O)c1ccc(OC)cc1`: the IC50 in assay [1] was found to be 8 µM.
On the same count and under the same terms, the value for `Cc1cc(C)c(S(=O)(=O)c2ccc(I)cc2)c(C)c1` was 4 µM.
As to `Cc1cc(C)c(S(=O)(=O)n2ccc3ccncc32)c(C)c1`, the IC50 in assay [1] turned out to be 12.6 µM.
With `CCc1cccn1S(=O)(=O)c1ccccc1C`, the IC50 in assay [1] worked out at 5.3 µM.
As for `COc1ccc(S(=O)(=O)c2c(C)cc(C)cc2C)cc1`, in assay [1], the IC50 came to 1.9 µM.
